The text below walks through data of ChEMBL document CHEMBL1134315 (J Med Chem, 2001).

The structures appear in SMILES notation.

One test concerns the target Cannabinoid receptor 2 (Homo sapiens, UniProt P34972). Put plainly: Binding affinity to human CB2 cannabinoid receptor using [3H]CP-55940 in HEK293 EBNA transfected cells. It is filed as cell-based.
The target of another test is Cannabinoid receptor 1 (Rattus norvegicus, UniProt P20272). Nature of the test: Binding affinity to CB1 cannabinoid receptor using [3H]WIN-55212-2 in rat cerebellum membranes. It is filed as cell membranes, Membrane.
Cannabinoid receptor 1, sequence (P20272 whole entry): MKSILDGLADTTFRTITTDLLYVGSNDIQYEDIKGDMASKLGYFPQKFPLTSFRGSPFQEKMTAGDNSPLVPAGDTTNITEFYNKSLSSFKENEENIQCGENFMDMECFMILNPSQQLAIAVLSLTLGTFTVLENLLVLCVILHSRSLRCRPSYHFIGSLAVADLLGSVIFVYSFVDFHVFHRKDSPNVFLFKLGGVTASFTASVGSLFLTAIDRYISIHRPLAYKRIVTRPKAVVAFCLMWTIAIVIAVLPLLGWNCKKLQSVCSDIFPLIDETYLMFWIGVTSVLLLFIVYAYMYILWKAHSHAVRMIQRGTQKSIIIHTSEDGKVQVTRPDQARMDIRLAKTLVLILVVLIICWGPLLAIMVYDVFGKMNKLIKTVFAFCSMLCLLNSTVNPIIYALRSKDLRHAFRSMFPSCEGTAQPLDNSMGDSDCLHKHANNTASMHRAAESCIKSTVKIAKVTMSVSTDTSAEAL
Test [1] addresses Transient receptor potential cation channel subfamily V member 1 (Rattus norvegicus, UniProt O35433). Put plainly: Binding affinity to vanilloid VR1 receptor using [3H]resiniferatoxin ([3H]-RTX) in rat spinal cord membranes. The test is classed as cell membranes, Membrane. The gist of the method: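 Radioligand displacement binding used these systems: CB1, rat cerebellum membranes with [3H]WIN55212-2; CB2, HEK293EBNA cells transfected with the human CB2 receptor, with [3H]CP55940; VR1, rat spinal cord membranes with [3H]RTX. Ki values come from two independent experiments, each run in triplicate, and are reported as mean ± standard error.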

The test system of test [2] is U-937. Put plainly: Ability to inhibit [3H]anandamide uptake in human lymphoma U937 cells. The test is classed as functional, cell-based. The gist of the method: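 IC50 values come from three independent experiments, each run in triplicate, and are reported as mean ± standard error.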
The subject of test [3] is U-937. Put plainly: Ability to inhibit [3H]anandamide uptake in human lymphoma U937 cells; inactive. The test is classed as functional, cell-based.

Cannabinoid receptor 2, sequence (P34972 whole entry): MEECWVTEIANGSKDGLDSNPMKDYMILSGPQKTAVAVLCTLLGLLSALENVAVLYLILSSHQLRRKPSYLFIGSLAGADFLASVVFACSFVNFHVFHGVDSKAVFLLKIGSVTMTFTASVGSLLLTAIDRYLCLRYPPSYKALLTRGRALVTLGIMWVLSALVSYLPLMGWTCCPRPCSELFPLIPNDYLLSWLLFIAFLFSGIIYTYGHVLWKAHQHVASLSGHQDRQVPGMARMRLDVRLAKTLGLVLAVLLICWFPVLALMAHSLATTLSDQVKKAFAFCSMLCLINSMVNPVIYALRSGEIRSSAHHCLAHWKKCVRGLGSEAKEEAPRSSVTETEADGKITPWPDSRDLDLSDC
Transient receptor potential cation channel subfamily V member 1, sequence (O35433 whole entry): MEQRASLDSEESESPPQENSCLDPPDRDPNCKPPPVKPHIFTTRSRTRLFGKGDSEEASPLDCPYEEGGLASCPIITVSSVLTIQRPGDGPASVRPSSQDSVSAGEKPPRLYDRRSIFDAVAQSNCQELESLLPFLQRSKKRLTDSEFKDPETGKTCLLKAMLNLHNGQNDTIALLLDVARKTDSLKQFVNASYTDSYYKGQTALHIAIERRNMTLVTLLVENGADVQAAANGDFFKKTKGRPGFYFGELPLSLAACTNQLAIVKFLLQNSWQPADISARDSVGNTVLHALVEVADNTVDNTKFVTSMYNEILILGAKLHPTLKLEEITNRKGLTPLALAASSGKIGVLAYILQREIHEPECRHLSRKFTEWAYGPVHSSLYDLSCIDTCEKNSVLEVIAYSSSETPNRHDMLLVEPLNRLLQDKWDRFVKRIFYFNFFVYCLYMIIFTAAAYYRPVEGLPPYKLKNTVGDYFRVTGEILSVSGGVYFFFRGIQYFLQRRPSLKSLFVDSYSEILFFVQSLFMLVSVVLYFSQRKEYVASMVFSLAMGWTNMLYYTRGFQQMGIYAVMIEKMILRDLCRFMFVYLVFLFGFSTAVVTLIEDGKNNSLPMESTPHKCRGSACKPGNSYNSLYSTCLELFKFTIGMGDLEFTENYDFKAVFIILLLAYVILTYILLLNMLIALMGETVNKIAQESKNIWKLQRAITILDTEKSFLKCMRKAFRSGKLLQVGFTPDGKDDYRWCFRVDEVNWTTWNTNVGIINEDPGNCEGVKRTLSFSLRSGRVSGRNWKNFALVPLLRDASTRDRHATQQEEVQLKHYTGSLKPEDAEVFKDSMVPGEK

On to `CCCCC/C=C\C/C=C\C/C=C\C/C=C\CCCC(=O)OCc1ccsc1`, for which the Ki at Cannabinoid receptor 2 was > 1000 nM; at Cannabinoid receptor 1, > 1000 nM; in test [1], > 5000 nM. The same compound yielded a 50% inhibitory concentration (IC50) in the test with U-937 [2] of 3000 nM.
`CCCCC/C=C\C/C=C\C/C=C\C/C=C\CCCC(=O)NCC1CCCO1` (configuration not stated): the Ki at Cannabinoid receptor 2 is > 1000 nM; on Cannabinoid receptor 1, > 1000 nM; in test [1], > 5000 nM. Also, the IC50 in the test on U-937 [2] was 8000 nM.
As for `CCCCC/C=C\C/C=C\C/C=C\C/C=C\CCCC(=O)OCC1CCCO1` (configuration not stated), the figures for the Ki (on Cannabinoid receptor 2; on Cannabinoid receptor 1; in test [1]) were > 1000 nM, > 1000 nM and > 5000 nM, respectively. The IC50 in the test on U-937 [2] worked out at 18000 nM.
With `CCCCC/C=C\C/C=C\C/C=C\C/C=C\CCCC(=O)OCC1CCOC1` (configuration not stated), the Ki on Cannabinoid receptor 2 was > 1000 nM; in test [1] it was > 5000 nM.
In the case of `CCCCC/C=C\C/C=C\C/C=C\C/C=C\CCCC(=O)OCc1ccoc1`, the Ki is > 1000 nM on Cannabinoid receptor 2, > 1000 nM at Cannabinoid receptor 1 and < 5000 nM in test [1]. Moreover, it took 14000 nM to reach half-maximal inhibition with U-937 [2] (IC50).
For the compound `CCCCC/C=C\C/C=C\C/C=C\C/C=C\CCCC(=O)OCc1cccs1`, the values for the Ki (at Cannabinoid receptor 2; at Cannabinoid receptor 1; in test [1]) were > 1000 nM, > 1000 nM and > 5000 nM, respectively. In addition, the IC50 result in the test with U-937 [3] is “Not Active”.
For the compound `CCCCC/C=C\C/C=C\C/C=C\C/C=C\CCCC(=O)OCc1ccco1`, the results for the Ki (on Cannabinoid receptor 2; on Cannabinoid receptor 1; in test [1]) were > 1000 nM, > 1000 nM and > 5000 nM, respectively. The same compound registered an IC50 with U-937 [2] of 24000 nM.
Consider `CCCCC/C=C\C/C=C\C/C=C\C/C=C\CCCC(=O)NCc1ccco1`, for which the results for the inhibition constant Ki (at Cannabinoid receptor 2; on Cannabinoid receptor 1; in test [1]) were > 1000 nM, > 1000 nM and < 5000 nM, respectively. For the same compound, the IC50 with U-937 [2] was determined as 5000 nM.
Take `CCCCC/C=C\C/C=C\C/C=C\C/C=C\CCCC(=O)Nc1ccc(O)cc1`: the values for the Ki (at Cannabinoid receptor 2; at Cannabinoid receptor 1; in test [1]) were > 1000 nM, > 1000 nM and > 5000 nM, respectively. In addition, in the test on U-937 [2], the IC50 worked out at 4000 nM.
As for `CCCCC/C=C\C/C=C\C/C=C\C/C=C\CCCC(=O)NCc1cccn1C`, the Ki was 70 nM at Cannabinoid receptor 2, 124 nM at Cannabinoid receptor 1 and > 5000 nM in test [1]. Further, the IC50 in the test with U-937 [2] turned out to be 5000 nM.
For `CCCCC/C=C\C/C=C\C/C=C\C/C=C\CCCC(=O)NCc1cccs1`, the inhibitory constant (Ki) at Cannabinoid receptor 2 was > 1000 nM; at Cannabinoid receptor 1 it was > 1000 nM; in test [1], > 5000 nM. In addition, the IC50 in the test on U-937 [2] came out at 5700 nM.
As to `CCCCC/C=C\C/C=C\C/C=C\C/C=C\CCCC(=O)NCc1ccoc1`, the results for the Ki (at Cannabinoid receptor 2; at Cannabinoid receptor 1; in test [1]) were 67 nM, > 1000 nM and > 5000 nM, respectively. The compound further returned an IC50 in the test on U-937 [2] of 800 nM.
In test [1], `CCCCC/C=C\C/C=C\C/C=C\C/C=C\CCCC(=O)NCCO` [ANANDAMIDE] had a Ki of 169 nM.

Usually Ki stands for a dissociation constant, usually derived from enzyme kinetics or from competition with a known ligand. A higher Ki goes with lower affinity. What is called IC50 is the midpoint of a concentration-inhibition curve.
